Measurements collected from several papers.
Lines come from different studies, so protocols differ. ≈ marks a conversion by molar mass, not a printed value.
Organism: Escherichia coli

With `COC(=O)c1cc(-c2cccc(NC(=O)Nc3cc(Cl)ccc3Cl)c2)on1` the MIC was > 64 µg/mL (microbial growth, broth dilution; ATCC25922).
`O=C(N[C@H](CO)[C@H](O)c1ccc([N+](=O)[O-])cc1)C(Cl)Cl` gave an MIC90 of 15.6 µg/mL (≈ 48.3 µM) (microbial growth).
`CCCCCCCCCCCCCCCCCCCCc1cc(O)cc(O)c1` gave an IC50 of > 200 µM (microbial growth).
With `COc1c(N2C[C@@H]3CCCN[C@@H]3C2)c(F)cc2c(=O)c(C(=O)O)cn(C3CC3)c12` the MIC90 was 0.06 µg/mL (≈ 0.149 µM) (microbial growth).
`Cc1cc(/C=C2\Sc3ccccc3N2CCCN2CCC(C)CC2)c2ccccc2[n+]1C.[I-]` has an MIC of 1 µg/mL (microbial growth, broth dilution; ATCCBAA2469).
With `COC(=O)c1cc(-c2cccc(NC(=O)Nc3ccc(F)c(F)c3)c2)on1` the MIC was > 64 µg/mL (microbial growth, broth dilution; ATCC25922).
`Cc1c(NN=C(C#N)C2=NC(=O)CS2)c(=O)n(-c2ccccc2)n1C` has an MBC of 0.25 µg/mL (≈ 0.705 µM) (microbial killing, broth dilution).
With `CC(C)C(C)CCCCCCCCCCCc1cc(O)cc(O)c1` (centres unmarked) the IC50 was 50.2 µM (microbial growth).
`COC(=O)c1cc(-c2cccc(NC(=S)Nc3ccc(C)cc3)c2)on1` has an MIC of > 64 µg/mL (microbial growth, broth dilution; ATCC25922).
With `C[C@H]1NCc2cc(-c3ccc4c(=O)c(C(=O)O)cn(C5CC5)c4c3OC(F)F)ccc21` the MIC90 was 0.25 µg/mL (≈ 0.586 µM) (microbial growth, broth dilution).
`CC(C)CCCCCCCCCCCCCCCc1cc(O)cc(O)c1` gave an IC50 of 70.2 µM (microbial growth).
For `CCCCCCCCCCCC(=O)OC[C@H]1O[C@@H](n2cc(C)c(=O)[nH]c2=O)C[C@@H]1O`, the MBC was 16 µg/mL (≈ 37.7 µM) (microbial killing, broth dilution).
With `Oc1cccc2cccnc12` the IC50 was 49.5 µg/mL (microbial growth, broth dilution; ATCC25922).
For `COC(=O)c1cc(-c2cccc(NC(=S)Nc3ccc(F)cc3F)c2)on1`, the MIC was > 64 µg/mL (microbial growth, broth dilution; ATCC25922).
